Laboratory results from ChEMBL document CHEMBL1140214, “Antitumor activity of new substituted 3-(5-imidazo[2,1-b]thiazolylmethylene)-2-indolinones and 3-(5-imidazo[2,1-b]thiadiazolylmethylene)-2-indolinones: selectivity against colon tumor cells and effect on cell cycle-related events” (2008).
Calls of active or inactive are those of the source. The rule behind the calls is not given here.

Key:
[1] = Antitumor activity against human Breast cancer cells after 48 hrs by SRB assay; format: functional, Cancer cell lines; details: for GI50 / TGI: Homo sapiens, Cancer cell lines, 48 h; for TGI: read-out: pTGI (converted)
In short: (§1)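 NCI 60-cell panel two-stage screen: a single-dose pass at 10^-5 M, then five-dose testing for active compounds. Compounds were dissolved in DMSO and tested at five 10-fold dilutions, the highest 10^-4 M (10^-3 M in some cases). Results are given as the negative log molar concentration at three end points: pGI50, pTGI (total growth inhibition) and pLC50. Means are panel-subtype averages.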

[2] = Antitumor activity against human ovarian cancer cells after 48 hrs by SRB assay; format: functional, Cancer cell lines; details: for GI50 / TGI: Homo sapiens, Cancer cell lines, 48 h; for TGI: read-out: pTGI (converted); in short: as §1
NSCLC = experiment: Antitumor activity against human NSCLC cells after 48 hrs by SRB assay; format: functional; details: for GI50 / TGI: Homo sapiens, NSCLC, 48 h; for TGI: read-out: pTGI (converted); in short: as §1
HT-29 [3] = experiment: Cell cycle arrest in human HT-29 cells assessed as accumulation at G2/M phase at 2 uM after 24 hrs by flow cytometry; format: functional
In short: (§2)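 HT-29 cells were grown in RPMI 1640 with 10% FBS and 2 mM L-glutamine at 37 °C, 5% CO2, and treated 24 h after plating at 2 × 10^4 cells/cm^2. Exposure was 24 h at 0.5–2 µM test compound or 30 nM vincristine, with DMSO controls. Cells were stained with propidium iodide, RNase and NP-40 for 30 min in the dark, then DNA content was read by flow cytometry. Mean ± SEM, n=3.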

HT-29 [4] = experiment: Induction of apoptosis in human HT-29 cells assessed as caspase activity after 48 hrs by fluorimetric assay; format: functional, cell-based
In short: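 DEVDase (caspase) activity was measured fluorometrically in extracts of HT-29 cells treated for 24 or 48 h at the indicated concentrations.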

HT-29 [5] = experiment: Inhibition of cell proliferation in human HT-29 cells at 2 uM; format: functional, cell-based
In short: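 HT-29 cells in RPMI 1640 with 10% FBS were exposed to compound in fresh medium 24 h after plating, with DMSO controls. Cells were counted daily and viability was checked by Trypan blue exclusion.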

HT-29 [6] = experiment: Increase in cellular tubulin condensation in human HT-29 cells at 1 uM after 24 hrs using DAPI staining by immunofluorescence technique; format: functional, cell-based
In short: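 HT-29 cells on glass coverslips at 1 × 10^4 cells/cm^2 were treated 24 h at 1 µM, or with 30 nM vincristine. After fixation they were stained overnight at 4 °C with anti-α-tubulin mouse monoclonal, then 1 h at room temperature with FITC anti-mouse IgG, and counterstained with DAPI. Imaging was by laser scanning confocal microscopy.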

[7] = target: T1, Ornithine decarboxylase (Homo sapiens) (UniProt P11926); experiment: Inhibition of ornithine decarboxylase in human HT-29 cells assessed as release of radioactive CO2 from [14C-carboxyl] ornithine; format: cell-based
T1 sequence (whole entry): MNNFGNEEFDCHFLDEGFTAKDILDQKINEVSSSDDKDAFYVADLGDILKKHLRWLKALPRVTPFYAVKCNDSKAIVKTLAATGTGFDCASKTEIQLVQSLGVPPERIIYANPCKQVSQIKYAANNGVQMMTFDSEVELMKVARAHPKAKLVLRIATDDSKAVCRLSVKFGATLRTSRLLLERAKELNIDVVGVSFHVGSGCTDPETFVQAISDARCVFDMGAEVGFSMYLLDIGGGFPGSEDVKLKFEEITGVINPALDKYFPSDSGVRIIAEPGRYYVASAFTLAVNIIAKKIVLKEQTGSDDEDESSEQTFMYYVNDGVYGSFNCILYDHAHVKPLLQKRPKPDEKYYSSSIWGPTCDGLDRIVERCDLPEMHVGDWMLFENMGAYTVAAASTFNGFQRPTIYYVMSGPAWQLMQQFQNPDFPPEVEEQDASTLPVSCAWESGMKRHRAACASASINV
In short: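 Extracts were taken from HT-29 cells after 24 h exposure to the indicated concentrations of test compound or vincristine. ODC activity was read as 14CO2 released from [14C-carboxyl]ornithine. Mean ± SEM, n=3.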

[8] = Antitumor activity against human Colon cancer cells after 48 hrs by SRB assay; format: functional, Cancer cell lines; details: for GI50 / TGI: Homo sapiens, Cancer cell lines, 48 h; for TGI: read-out: pTGI (converted); in short: as §1
Leukemia cell = experiment: Antitumor activity against human Leukemia cells after 48 hrs by SRB assay; format: functional; details: for GI50 / TGI: Homo sapiens, Leukemia cell, 48 h; for TGI: read-out: pTGI (converted); in short: as §1
[9] = Antitumor activity against human renal cancer cells after 48 hrs by SRB assay; format: functional, Cancer cell lines; details: for GI50 / TGI: Homo sapiens, Cancer cell lines, 48 h; for TGI: read-out: pTGI (converted); in short: as §1
Melanoma cell = experiment: Antitumor activity against human Melanoma cells after 48 hrs by SRB assay; format: functional; details: for TGI: read-out: pTGI (converted); in short: as §1
[10] = Antitumor activity against human CNS cancer cells after 48 hrs by SRB assay; format: functional, Cancer cell lines; details: for TGI: read-out: pTGI (converted); in short: as §1
HT-29 [11] = experiment: Cell cycle arrest in human HT-29 cells assessed as accumulation at G2/M phase after 24 hrs by flow cytometry; format: functional, cell-based; in short: as §2
[12] = Antitumor activity against human prostate cancer cells after 48 hrs by SRB assay; format: functional, Cancer cell lines; in short: as §1
HT-29 [13] = experiment: Cell cycle arrest in human HT-29 cells assessed as accumulation at G2/M phase at 30 nM after 24 hrs by flow cytometry; format: functional, cell-based; in short: as §2
[14] = Homo sapiens, Melanoma cell, 48 h, read-out: pGI50 (converted)
[15] = Homo sapiens, Melanoma cell, 48 h
[16] = Homo sapiens, Cancer cell lines, 48 h, read-out: pGI50 (converted)
[17] = Homo sapiens, Cancer cell lines, 48 h

Compound	GI [1] [µM]	GI50 [1] [µM]	TGI [1] [µM]	GI [2] [µM]	GI50 [2] [µM]	TGI [2] [µM]	GI (NSCLC) [µM]	GI50 (NSCLC) [µM]	TGI (NSCLC) [µM]	Activity [7]	GI [8] [µM]	GI50 [8] [µM]	TGI [8] [µM]	GI (Leukemia cell) [µM]	GI50 (Leukemia cell) [µM]	TGI (Leukemia cell) [µM]	GI [9] [µM]	GI50 [9] [µM]	TGI [9] [µM]	GI50 (Melanoma cell; [14]) [µM]	further results
COc1ccc2c(c1)/C(=C\c1c(C)nc3sc(C)nn13)C(=O)N2	2.63	2.63	75.9	5.01	5.01	72.4	5.37	5.37	56.2	Dose-dependent effect	0.69	0.692	41.7	1.15	1.15	38	6.17	6.17	91.2	6.31	Activity (HT-29 [3]): 58%; Activity (HT-29 [4]): Active; Activity (HT-29 [5]): Active; Activity (HT-29 [6]): Active; GI50 (Melanoma cell): 6.31 µM; TGI (Melanoma cell; [15]): 69.2 µM; GI50 [10]: 2.51 µM; GI50 [10, 16]: 2.51 µM; TGI [10, 17]: 38 µM; Activity (HT-29 [11]): Dose-dependent effect; GI [12]: 3.89 µM; GI50 [12, 17]: 3.89 µM
CC[C@]1(O)C[C@H]2CN(CCc3c([nH]c4ccccc34)[C@@](C(=O)OC)(c3cc4c(cc3OC)N(C=O)[C@H]3[C@@](O)(C(=O)OC)[C@H](OC(C)=O)[C@]5(CC)C=CCN6CC[C@]43[C@@H]65)C2)C1.O=S(=O)(O)O [VINCRISTINE SULFATE]	0.32	0.316	7.94	0.32	0.316	20	0.25	0.251	15.8	Active	0.1	0.1	3.98	0.1	0.1	15.8	0.32	0.316	20	0.158	Activity (HT-29 [13]): Active; CC50 (Melanoma cell; Homo sapiens, Melanoma cell, 48 h, read-out: pLC50 (the source's name) (converted)): 251 µM; TGI (Melanoma cell; [15]): 7.94 µM; GI50 [10, 16]: 0.126 µM; TGI [10, 17]: 6.31 µM; GI [12]: 0.13 µM; GI50 [12, 17]: 0.126 µM; TGI ([12]; Homo sapiens, Cancer cell lines, 48 h, read-out: pTGI (converted)): 6.31 µM
